As usually defined, the Ki is a dissociation constant, usually derived from enzyme kinetics or from competition with a known ligand. Low values mean a stronger hold on the target, high ones a looser hold on the target. One may read the EC50 as the midpoint of the concentration-response curve.

Experimental findings from ChEMBL document CHEMBL1133089 (J Med Chem, 2000) are described below.

Experiment [1] concerns the target T1, Neuronal acetylcholine receptor subunit alpha-7 (Rattus norvegicus, UniProt Q05941). Put plainly: Binding affinity in rat hippocampi against Nicotinic acetylcholine receptor alpha7. The format is tissue-based, Hippocampus. A digest of the protocol: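 Incubated with 5 nM [¹²⁵I]α-bungarotoxin and 1 mg/mL BSA for 2 h at 21 °C. Collected on GF/C filters pretreated with 1% BSA/0.01% PEI. IC50 from six concentrations in triplicate.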

For experiment [2], the target named is Neuronal acetylcholine receptor; alpha4/beta2 (Rattus norvegicus, UniProt P09483+P12390). In words: Binding affinity in rat forebrain against Nicotinic acetylcholine receptor alpha4-beta2. A digest of the protocol:
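Captured on GF/B filters treated with 0.01% PEI and counted by scintillation. Nonspecific binding taken with 100 µM carbachol. IC50 fitted from five concentrations run in triplicate.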

The target of experiment [3] is T1, Neuronal acetylcholine receptor subunit alpha-7. In words: Potency was determined by measuring current activation in Xenopus oocytes expressing rat alpha-7 nAChRs. Type of experiment: cell-based, Oocyte. Put shortly: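 Xenopus oocytes injected with cRNA for rat α7 nAChR and recorded 3-10 days after injection. Read-out is evoked current activation. Intrinsic activity scaled in each oocyte to the current elicited by 3 mM acetylcholine, set as 100%.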

T1 sequence (Q05941 whole entry): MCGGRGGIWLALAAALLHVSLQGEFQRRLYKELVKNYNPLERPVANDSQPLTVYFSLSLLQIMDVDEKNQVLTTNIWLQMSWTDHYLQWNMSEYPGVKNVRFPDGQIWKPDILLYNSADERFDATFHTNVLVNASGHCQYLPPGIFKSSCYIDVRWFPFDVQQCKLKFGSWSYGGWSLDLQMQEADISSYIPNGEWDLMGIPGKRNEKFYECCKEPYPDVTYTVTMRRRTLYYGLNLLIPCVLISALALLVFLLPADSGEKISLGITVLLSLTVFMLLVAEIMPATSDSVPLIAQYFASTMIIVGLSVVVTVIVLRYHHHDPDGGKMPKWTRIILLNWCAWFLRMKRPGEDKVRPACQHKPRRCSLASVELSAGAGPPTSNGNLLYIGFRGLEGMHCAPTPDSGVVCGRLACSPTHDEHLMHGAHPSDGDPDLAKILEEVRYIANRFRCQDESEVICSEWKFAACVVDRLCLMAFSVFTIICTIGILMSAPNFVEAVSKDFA
Sequence of Neuronal acetylcholine receptor; alpha4/beta2 (P09483 whole entry): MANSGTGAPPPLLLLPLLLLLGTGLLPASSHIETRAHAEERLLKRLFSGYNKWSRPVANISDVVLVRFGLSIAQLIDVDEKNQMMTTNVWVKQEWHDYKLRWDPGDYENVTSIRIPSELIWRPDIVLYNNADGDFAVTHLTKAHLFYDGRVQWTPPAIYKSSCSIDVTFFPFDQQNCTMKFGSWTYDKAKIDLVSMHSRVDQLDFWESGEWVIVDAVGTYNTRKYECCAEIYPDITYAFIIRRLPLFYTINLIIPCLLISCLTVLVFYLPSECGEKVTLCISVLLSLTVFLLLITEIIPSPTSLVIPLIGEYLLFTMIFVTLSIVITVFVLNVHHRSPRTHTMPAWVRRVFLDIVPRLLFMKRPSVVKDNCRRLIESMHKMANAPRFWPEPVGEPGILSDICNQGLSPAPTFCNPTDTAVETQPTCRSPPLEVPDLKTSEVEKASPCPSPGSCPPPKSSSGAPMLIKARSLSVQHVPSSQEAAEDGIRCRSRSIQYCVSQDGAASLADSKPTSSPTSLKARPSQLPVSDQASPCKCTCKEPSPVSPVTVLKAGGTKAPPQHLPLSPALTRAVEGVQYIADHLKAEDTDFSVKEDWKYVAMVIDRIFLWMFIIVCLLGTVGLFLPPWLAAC
Sequence of Neuronal acetylcholine receptor; alpha4/beta2 (P12390 whole entry): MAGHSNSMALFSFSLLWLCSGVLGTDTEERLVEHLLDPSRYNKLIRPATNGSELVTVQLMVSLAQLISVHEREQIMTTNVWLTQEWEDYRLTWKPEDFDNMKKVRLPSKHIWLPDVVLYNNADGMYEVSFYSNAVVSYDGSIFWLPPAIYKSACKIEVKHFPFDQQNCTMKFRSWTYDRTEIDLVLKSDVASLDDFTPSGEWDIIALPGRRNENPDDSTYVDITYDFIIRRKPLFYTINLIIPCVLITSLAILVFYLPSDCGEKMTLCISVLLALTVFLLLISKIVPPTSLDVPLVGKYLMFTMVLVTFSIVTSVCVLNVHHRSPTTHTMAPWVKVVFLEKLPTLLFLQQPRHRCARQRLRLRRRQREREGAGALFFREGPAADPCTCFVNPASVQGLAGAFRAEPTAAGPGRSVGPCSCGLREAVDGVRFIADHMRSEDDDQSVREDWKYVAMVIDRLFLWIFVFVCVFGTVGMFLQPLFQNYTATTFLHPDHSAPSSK

With `CCN1CC2(CN3CCC2CC3)OC1=O` (configuration not stated), the inhibition constant (Ki) was determined as 0.69 µM in experiment [1] and 0.17 µM in experiment [2].

On to `CN1C(=O)NCC12CN1CCC2CC1` (configuration not stated), for which, in experiment [1], the Ki is over 13 µM.

For `O=C1NC2(CO1)CN1CCC2CC1` (configuration not stated), in experiment [1], the Ki was over 4.3 µM.

`O=C1CC2(CN1)CN1CCC2CC1` (configuration not stated) yielded a Ki in experiment [1] of 4 µM.

In turn, `O=C1NCC2(CN3CCC2CC3)N1` (configuration not stated) had an inhibition constant (Ki) in experiment [1] of over 13 µM.

In the case of `O=C1NCC2(CN3CCC2CC3)O1` (single isomer, unassigned; (-)), the EC50 in experiment [3] was 21000 µM.
